Our source for the IC50 values is PMC11362799 (The Journal of Biological Chemistry, 2024).

The structures appear in SMILES notation.

This assay deals with T1, human Gal-4C (Homo sapiens, UniProt P56470).
T1 sequence (P56470 179-323): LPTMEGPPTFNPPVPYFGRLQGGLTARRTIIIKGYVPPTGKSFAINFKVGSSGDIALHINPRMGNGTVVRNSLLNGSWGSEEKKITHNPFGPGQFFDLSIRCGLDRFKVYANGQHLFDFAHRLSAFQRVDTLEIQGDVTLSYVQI
Description: Competitive solid-phase assay: Gal-4C binding to immobilized asialofetuin. In a few lines:
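Human Gal-4C (residues 179–323, C-terminal His-tag, E. coli BL21) at 60 μg/ml final was preincubated 2 h at 37 °C with serially diluted glycan inhibitors; lactose was the reference. Mixtures went onto wells coated overnight at 4 °C with 10 µg/ml ASF (carbonate, pH 9.6) and BSA-blocked, for 2 h at 37 °C. Detection: biotinylated anti-Gal-4, HRP-streptavidin, TMB, A450. Values are means ± SEM from a representative of three experiments.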

With `OC[C@H]1O[C@@H](O[C@H]2[C@H](O)[C@@H](O)C(O)O[C@@H]2CO)[C@H](O)[C@@H](O)[C@H]1O` (mixture of isomers) [lactose], the 50% inhibitory concentration (IC50) stood at 7 mM.

As a reminder, the IC50 is the concentration that inhibits the measured activity by half. The low end stands for inhibition by little substance, the high end for a need for much substance.
